# Compounds with a hit are over-represented: about 2.3% of the library has one in this group of screens.
# PGC1a acetyl inh: inhibitors of PGC1a acetylation signal, primary screen, cell-based, U2OS, AlphaScreen, inhibitor mode. 350,000 compounds, 0.17% hits. AID 651687, 2012. inhibition, % at 15.6 µM. AlphaScreen anti-acetyl-lysine; with virally co-expressed GCN5 acetyltransferase;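 active means every replicate shows inhibition of at least 40%; inconclusive means mean inhibition at least 40% but some replicate below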
# EWS-Fli inh: EWS/Fli-driven NR0B1 reporter inhibitors, primary screen, A673 cells, NR0B1 luciferase, luminescence, MLPCN library | viability-normalised | inhibition, % at 12.6 µM | 350,000 compounds, 0.67% hits | AID 651661, 2012;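 active means mean inhibition of at least 50% after viability correction, with every replicate also passing that limit; inconclusive means mean reaches 50% but only one of two replicates passes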;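 further: firefly luciferase signal divided by Alamar Blue viability fluorescence both relative to DMSO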
# PAX8 inh HTS: inhibitors of PAX8-driven TPO luciferase reporter, primary screen, RMG-I cells, single concentration; 360,000 compounds, 1.2% hits; inhibition, % at 12.6 µM; SteadyGlo, 24 h; AID 652154, 2013;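 active means mean replicate inhibition at least 60% with every replicate also reaching 60%; inconclusive means only one of the two criteria is met; inactive means mean below 60% and not all replicates reaching 60%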;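 further: luciferase light reporting Pax8 driven TPO promoter activity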
# HIV Env fusion: inhibitors of HIV-1 Env-driven cell-cell fusion, primary screen, HeLa-JRFL effector, CEM21 target cells, luciferase; inhibition, % at 12.3 µM; 360,000 compounds, 1.1% hits; AID 651610, 2012;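 active means mean replicate inhibition score of at least 50 and every replicate individually at or above 50; inconclusive means only one of the two criteria met; inactive means mean below 50 and not all replicates reaching 50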
# FN deposition inh: inhibitors of fibronectin matrix deposition, primary screen, AH1F cells, Alexa488-fibronectin fluorescence, plate reader; AH1F fibroblasts, overnight; inhibition, % at 12.6 µM; 350,000 compounds, 0.086% hits;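 active means mean inhibition across replicates of 30% or more, regardless of how many single replicates reach that level; inconclusive means mean under 30% yet at least half of replicates reach 30%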
#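 Assay system: AH1F fibroblasts assembling fluorescent fibronectin matrix; Amount: 10000 AH1F cells per well; Buffer or medium: DMEM, 2% serum; Probe or stimulus: Alexa488-fibronectin, 24 nM final in well; Doses: single compound dose, delivered by pin transfer; Incubation: 1 h adhesion, overnight exposure; Measured by: fluorescence 485/525 nm; Read-out: fibronectin deposition inhibition.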
# CFTR F508del cor: F508del CFTR correction, initial screen, CFBE line, single point | 350,000 compounds, 0.36% hits | CFBE cells, YFP halide quenching; stimulated with forskolin plus potentiator P3; % fluorescence drop versus neutral controls | activity (quench increase), % at 7.58 µM;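 active means mean added fluorescence quench of at least 8% versus neutral control, with both replicates also reaching 8%; inconclusive means only one of the mean or replicate conditions met; inactive means mean below 8% and not both replicates reaching 8%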;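 further: cells transiently co-express mutant CFTR-F508del with the halide-sensitive YFP; corrector assay measuring rescue of mutant channel to the surface after 24 h compound exposure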
# A number is an active result; 0 = inactive; ? = inconclusive; - = not tested or not shown; [ ] = remark or other dose.
SMILES,PGC1a acetyl inh,EWS-Fli inh,PAX8 inh HTS,HIV Env fusion,FN deposition inh,CFTR F508del cor
O=c1cc(-c2ccccc2)oc2cc(O)ccc12,0,0,-,-,-,0
CCOC(=O)/C=C1/SCC(=O)N1CC(=O)NC12CC3CC(CC(C3)C1)C2,0,0,-,57.3,0,0
Cn1cccc1/C=C1\SC(=Nc2ccc(O)cc2)NC1=O,-,0,0,0,0,12
CCCC#Cc1ccc([C@@H]2[C@H](CO)N3CCCCN(S(=O)(=O)Cc4ccccc4)C[C@@H]23)cc1,0,58.7,116.6,-,-,0
Cc1ccc(S(=O)(=O)N[C@@H]2CC[C@@H](CCn3cc(C4CC4)nn3)O[C@H]2CO)cc1,0,0,0,0,0,0
CC[C@H]1C(c2ccc(F)cc2)=NN(c2ccccc2)[C@@H]1CO,0,0,0,60,0,0
Cc1ccccc1C(=O)N1CCN(c2ccc(NC(=O)c3cccnc3)cc2)CC1,0,0,0,0,-,0
CNC[C@H]1Oc2c(NC(=O)Nc3ccc(C(F)(F)F)cc3)cccc2C(=O)N([C@@H](C)CO)C[C@H]1C,0,0,0,63.4[16.7 µM],0,0
COCc1ccc(CN2CCC(CO)(CC3CCCCO3)CC2)o1 (stereo unspecified),0,0,0,0,-,0
O=C(CN1C(=O)c2ccccc2S1(=O)=O)c1ccc2c(c1)OCCO2,0,86.1,104.7,84.2,0,0
COC(=O)c1c(NC(=O)CN2CCC3(O)CCCCC3C2c2ccc(F)cc2)sc(C)c1C (stereo unspecified),-,-,0,0,0,-
C[C@H](CO)N1C[C@H](C)[C@H](CN(C)S(=O)(=O)c2ccc(F)cc2)OCCCC[C@H](C)Oc2ccc(NC(=O)Nc3ccc(F)cc3)cc2C1=O,0,0,75.5,0,0,0
Cc1ccc(-c2cc(=O)c3cc(F)ccc3[nH]2)cc1,0,0,0,0,0,0
CCOc1ccc(C(=O)NCCc2ccccc2)cc1,0,59,-,-,-,0
CO[C@@H]1CN(C)C(=O)c2cc(NC(=O)Nc3ccccc3F)ccc2OC[C@@H](C)N(Cc2ccccc2F)C[C@H]1C,0,0,-,0,0,0
CCC(C)(C)C1CCc2[nH]nc(C(=O)NC3CCCC3)c2C1 (stereo unspecified),0,0,0,0,0,0
Cc1cccc(N2CCN(C(=S)Nc3ccc4nc(N5CCN(C)CC5)cc(C)c4c3)CC2)c1C,0,56.3,0,0,0,0
COc1cccc(NC(=O)N(C)C[C@H]2Oc3cc(C#CC4(O)CCCC4)ccc3S(=O)(=O)N([C@@H](C)CO)C[C@@H]2C)c1,0,0,0,-,0,0
CC(=O)NCCC(=O)Nc1nc(-c2cccs2)c(-c2cccs2)s1,-,0,0,0,0,0
O=C(Nc1ccc(S(=O)(=O)NC2=NCCCCC2)cc1)c1cccs1,0,0,0,-,0,0
O=c1cc(-c2cccc(F)c2)[nH]c2ccccc12,-,65.6,0,0,0,0
CCOC1=C2CN(S(=O)(=O)c3ccc(C)cc3)CC[C@@H]2N(S(=O)(=O)c2ccc(C)cc2)[C@H](c2ccccc2)C1,0,0,0,0,0,12.0
O=C(/C=C/c1ccccc1)NCc1ccc2c(c1)OCO2,0,0,0,0,0,0
O=C(C[C@@H]1CC[C@@H]2[C@H](COC[C@H](O)CN2Cc2ccccc2)O1)NCc1ccccc1Cl,0,0,0,-,0,0
O=C(C[C@H]1CC[C@@H]2[C@H](COC[C@H](O)CN2C(=O)Nc2ccccc2)O1)NC1Cc2ccccc2C1,0,0,0,-,0,0
SMILES,PGC1a acetyl inh,EWS-Fli inh,PAX8 inh HTS,HIV Env fusion,FN deposition inh,CFTR F508del cor
N#C/C(=C/c1ccc(OCc2ccc(C(=O)O)cc2)c(Br)c1)c1cccc(F)c1,96,0,0,0,0,0
COc1cc2ncnc(NCc3ccco3)c2cc1OC,0,0,0,0,0,0
Cc1ccc(C(=O)Nc2nc3ccccc3[nH]2)cc1,0,78,81,0,0,0
CN(C)CCCN1c2ccccc2Sc2ccccc21,0,0,0,0,0,11.5
CC(=O)c1cccc(-c2ccnc3c2CC(C(=O)NCc2ccccc2)O3)c1 (stereo unspecified),-,63,83,0,0,0
CC1CCN(S(=O)(=O)N2CCCC(C(=O)NCc3ccccc3Cl)C2)CC1 (stereo unspecified),0,0,0,0,0,9.6
COc1ccc(-c2ccc(C3[C@H]4CNC[C@@H]3N4S(=O)(=O)c3ccc(OC)cc3)cc2)cc1 (stereo partly specified),0,0,0,-,0,0
CCOc1ccc(-c2nnc(SCC(=O)Nc3cc(C)on3)o2)cc1,0,65,0,0,0,0
C=CC[n+]1c(-c2ccc(OC)c(OC)c2)csc1NNC(=O)Nc1ccccc1,0,-,-,74.1,0,-
Cc1cc(Nc2ccccc2)cc(=O)n1C,59,0,0,0,0,0
Cc1nn(-c2ccccc2)c(C)c1-c1cc(C(=O)N/N=C/c2ccc(O)cc2)[nH]n1,0,0,0,0,0,0
C[C@@H]1CCCCO[C@@H](CN(C)Cc2ccc(Cl)c(Cl)c2)[C@H](C)CN([C@H](C)CO)C(=O)c2cc(NC(=O)Nc3ccccc3)ccc2O1,0,0,90,0,0,0
C[C@H](CO)N1C[C@H](C)[C@@H](CN(C)C(=O)Cc2ccccc2)OCCCC[C@H](C)Oc2ccc(NC(=O)Nc3ccc(C(F)(F)F)cc3)cc2C1=O,-,0,87.0,0,-,0
O=C(c1cccc(F)c1)N1C[C@@H]2[C@H](c3ccccc31)[C@@H](CO)N2C(=O)C1CC1,0,0,0,-,0,0
COc1ccccc1CNC(=O)c1ccc2nc3[nH]c4ccccc4c3nc2c1,0,0,161.8,-,0,0
CCc1ccc(NC(=O)CSc2nc3ccsc3c(=O)n2CCC(=O)O)cc1,0,0,0,0,0,0

# Source: PubChem
